We go through two substances from PMC10939825 (Chemistry (Weinheim an der Bergstrasse, Germany), 2024).

In experiment [1] the test system is A. baumannii. In words: Membrane depolarization, DiSC 3. In kind it is cell-based, Acinetobacter baumannii. Particulars: 1 and 2X MIC, 2 hours. The method in brief:
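Cells suspended at 0.5 McFarland in 5 mM HEPES/20 mM glucose, pH 7.4, with DiSC3(5) at 1 μM final. Test compound at 1 and 2X MIC; controls were untreated cells, polymyxin B and daptomycin. Incubated 2 h at 37°C. Fluorescence read at ex 622 nm/em 670 nm; dye release into medium raises signal.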

For experiment [2], the system named is A. baumannii. In words: Membrane permeability, PI uptake. Format: cell-based, Acinetobacter baumannii. Particulars: 1 and 2X MIC, 2 hours. The method in brief:
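Bacteria washed and resuspended at 0.3 McFarland in 5 mM HEPES/20 mM glucose, pH 7.4, with propidium iodide at 7.5 μg/mL final. Test compound was given to MRSA JE2 at 0.5, 1 and 2X MIC and to A. baumannii at 1 and 2X MIC. Controls were untreated cells, polymyxin B and daptomycin. Incubated 2 h at 37°C; fluorescence read at ex 535 nm/em 615 nm.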

Experiment [3] relates to E. coli K12. In words: Zeta potential of treated bacteria by DLS. Format: cell-based, Escherichia coli. The settings on record: E. coli K12, PAs at 10X MIC.
In experiment [4] the test system is E. coli K12. In words: Inner membrane permeabilization assay. In kind it is cell-based, Escherichia coli. Particulars: E. coli K12, 0.5, 1 and 2X MIC, monitored for 180 mins, absorbance 415 nm, 37 °C, triplicate. The method in brief: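 Assay for β-galactosidase release into the medium using ONPG as substrate, adapted from a published method. Test compound was dissolved in PBS at 1 mg/mL, annealed at 80 °C for 30 min, aged overnight, then diluted in PBS or media. Controls were polymyxin B (positive) and bacteria with ONPG and PBS (negative). o-Nitrophenol absorbance at 415 nm was read at intervals at 37 °C.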

The subject of experiment [5] is MRSA JE2. As to the kind of experiment: Zeta potential of treated bacteria by DLS. Format: cell-based, Staphylococcus aureus. Particulars: 1 hour treatment. An outline of the steps:
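Bacteria were cultured 18–20 h, resuspended in PBS and adjusted to 5 X 10^7 CFU/mL. They were treated 1 h with test compound at 10X MIC; test compound was pre-annealed in PBS and aged overnight. Controls were untreated cells, polymyxin B and daptomycin. Zeta potential was then measured by DLS at 25 °C.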

Regarding Polymyxin B [PMB], the “order of activity, DiSC 3(5)” value in experiment [1] is “PA 26 > PMB > PA 9”. In experiment [2], the “PI intensity (membrane permeability)” value is given as “significant increase in PI intensity”. In addition, the “change of bacterial zeta potential” value in experiment [3] is “does not show a notable change”. Further, the “order of membrane permeability (ONPG)” value in experiment [4] is reported as “PMB > PA 26 > PA 3 > PA 9”.
For the substance daptomycin, the “change of bacterial zeta potential” value in experiment [5] is listed as “induces (slightly) the zeta potential to be more negative”.
